Measurements from different studies.
Lines come from different studies, so protocols differ.
Target: Serine/threonine-protein kinase A-Raf (ARAF, Homo sapiens, UniProt P10398)
One construct used (P10398 1-606): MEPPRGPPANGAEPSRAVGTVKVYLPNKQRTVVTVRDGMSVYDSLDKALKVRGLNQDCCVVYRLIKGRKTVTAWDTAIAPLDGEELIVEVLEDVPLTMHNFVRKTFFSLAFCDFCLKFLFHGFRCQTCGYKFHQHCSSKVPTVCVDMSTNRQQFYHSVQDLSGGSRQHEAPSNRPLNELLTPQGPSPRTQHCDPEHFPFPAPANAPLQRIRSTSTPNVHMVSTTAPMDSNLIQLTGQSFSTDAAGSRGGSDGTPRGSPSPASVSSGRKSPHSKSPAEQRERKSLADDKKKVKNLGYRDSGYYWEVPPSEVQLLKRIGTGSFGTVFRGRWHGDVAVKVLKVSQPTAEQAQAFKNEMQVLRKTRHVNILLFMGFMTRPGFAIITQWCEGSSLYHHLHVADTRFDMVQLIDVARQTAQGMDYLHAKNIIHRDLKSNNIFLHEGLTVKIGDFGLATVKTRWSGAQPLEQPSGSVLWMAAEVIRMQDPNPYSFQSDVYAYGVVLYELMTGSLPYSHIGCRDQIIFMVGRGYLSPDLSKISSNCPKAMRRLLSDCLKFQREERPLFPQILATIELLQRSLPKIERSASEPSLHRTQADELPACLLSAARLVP

SMILES	test	system	setting	endpoint	result
COc1cccc2c(NCc3ccccc3)nc(-n3c(N)nc4ccccc43)nc12	target engagement in cells, inhibitor, chemoproteomics		20 mM	inhibition	-7.3%
CC(C)(O)[C@H]1CC[C@H](Nc2ccc3ncc(-c4cccc(C(F)(F)F)c4)n3n2)CC1	enzyme activity, inhibitor		1 µM	remaining activity	96.9%
CCCCNc1ncc2c(-c3ccc(F)cc3)nn(C[C@H]3CC[C@H](N)CC3)c2n1	target engagement in cells, inhibitor, chemoproteomics		20 mM	inhibition	32.9%
CCN1CCN(Cc2ccc(NC(=O)c3ccc(C)c(/C=C/c4cnc5[nH]ccc5c4OC)c3)cc2C(F)(F)F)CC1	target engagement in cells, inhibitor, chemoproteomics	A-375	0.5 µM	inhibition	-68.8%
O=C(Nc1cnn(-c2csc(C(=O)NC3COC3)c2)c1)Nc1c(F)cccc1Cl	enzyme activity, inhibitor		5 µM	remaining activity	94.4%
CCN1CCN(Cc2ccc(NC(=O)c3ccc(C)c(Oc4ccnc5[nH]ccc45)c3)cc2C(F)(F)F)CC1	target engagement in cells, inhibitor, chemoproteomics	A-375	5 µM	inhibition	-85.6%
CNC(=O)c1cc(Oc2ccc(NC(=O)Nc3ccc(Cl)c(C(F)(F)F)c3)cc2)ccn1	cell-free assay		0.5 µM	remaining signal	7.04%
Cc1sc(C(=O)NC2COC2)cc1-n1cc(NC(=O)Nc2c(F)cccc2Cl)cn1	enzyme activity, inhibitor		10 µM	remaining activity	84.1%
CN1CC(Oc2cnc(C#N)cc2-c2ccn3nc(NC(=O)C4CC4)cc3c2)C1	enzyme activity, inhibitor		1 µM	inhibition	1%
Cc1cc(NC(=O)c2cccc3cc(-c4cccc5[nH]nc(N)c45)ccc23)ccc1F	enzyme activity, inhibitor		0.1 µM	activity vs control	98%
O=C1NC(=O)c2cc(Nc3ccc(F)cc3)c(Nc3ccc(F)cc3)cc21	cell-free assay		0.5 µM	remaining signal	90.7%
COc1cc(Cl)c(C(=O)N[C@@H](CN[C@H]2CC[C@@H](N)CC2)Cc2ccc(C#N)cc2)cc1-c1ccc(CN[C@H](C)c2ccc(C)cc2)o1	enzyme activity, inhibitor		1 µM	remaining activity	101%
